Test results: ChEMBL document CHEMBL1122806 (J Med Chem, 1984)
Square brackets hold non-standard residues; d marks the D form. Peptide text beside a SMILES is read from it. Sta = CC(C)C[C@H](N)[C@@H](O)CC(=O)O

Tests used:
Aminopeptidase N [1] = target: T1, Aminopeptidase N (Sus scrofa, UniProt P15145); experiment: Compound was evaluated for the inhibition of Aminopeptidase M (AP-M) and the inhibition constant was determined after preincubating the enzyme and inhibitor
T1 sequence (P15145 whole entry): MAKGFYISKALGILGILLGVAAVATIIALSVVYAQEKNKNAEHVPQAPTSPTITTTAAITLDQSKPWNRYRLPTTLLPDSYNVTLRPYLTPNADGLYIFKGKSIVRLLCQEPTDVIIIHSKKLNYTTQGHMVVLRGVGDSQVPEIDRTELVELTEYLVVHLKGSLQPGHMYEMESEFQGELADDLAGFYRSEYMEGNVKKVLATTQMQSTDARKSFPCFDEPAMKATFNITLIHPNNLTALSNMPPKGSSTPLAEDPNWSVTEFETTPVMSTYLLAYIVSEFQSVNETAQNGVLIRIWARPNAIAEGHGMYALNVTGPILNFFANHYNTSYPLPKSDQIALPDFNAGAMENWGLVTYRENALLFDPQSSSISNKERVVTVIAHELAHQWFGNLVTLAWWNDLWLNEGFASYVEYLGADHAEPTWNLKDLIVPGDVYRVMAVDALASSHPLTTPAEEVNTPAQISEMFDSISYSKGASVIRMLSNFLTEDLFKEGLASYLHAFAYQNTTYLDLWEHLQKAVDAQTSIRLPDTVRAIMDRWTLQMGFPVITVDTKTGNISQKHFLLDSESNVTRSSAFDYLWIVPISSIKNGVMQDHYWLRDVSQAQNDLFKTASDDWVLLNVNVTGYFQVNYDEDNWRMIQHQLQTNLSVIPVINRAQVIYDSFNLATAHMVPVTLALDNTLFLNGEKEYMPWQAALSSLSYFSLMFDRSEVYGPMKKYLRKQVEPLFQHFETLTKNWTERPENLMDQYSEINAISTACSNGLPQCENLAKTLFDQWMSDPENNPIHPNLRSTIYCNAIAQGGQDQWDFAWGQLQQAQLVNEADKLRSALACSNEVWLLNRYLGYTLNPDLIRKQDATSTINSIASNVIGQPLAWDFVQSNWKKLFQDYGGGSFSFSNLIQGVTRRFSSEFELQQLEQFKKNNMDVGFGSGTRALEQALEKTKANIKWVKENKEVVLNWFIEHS
How it was run: (§1)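 Initial rates came from reactions started by adding enzyme to substrate plus inhibitor. Final steady-state rates came after 15-20 min enzyme-inhibitor preincubation, with substrate added to start. Reaction velocities were analysed by Lineweaver-Burk plots.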

[2] = target: Cytosol aminopeptidase (Sus scrofa) (UniProt P28839); experiment: Compound was evaluated for the inhibition of Leucine aminopeptidase from porcine kidney and the inhibition constant (Ka) was determined which is the apparent Km in the presence of tripeptide after preincubating the enzyme and inhibitor
Cytosol aminopeptidase (Sus scrofa), sequence (P28839 whole entry, looked up): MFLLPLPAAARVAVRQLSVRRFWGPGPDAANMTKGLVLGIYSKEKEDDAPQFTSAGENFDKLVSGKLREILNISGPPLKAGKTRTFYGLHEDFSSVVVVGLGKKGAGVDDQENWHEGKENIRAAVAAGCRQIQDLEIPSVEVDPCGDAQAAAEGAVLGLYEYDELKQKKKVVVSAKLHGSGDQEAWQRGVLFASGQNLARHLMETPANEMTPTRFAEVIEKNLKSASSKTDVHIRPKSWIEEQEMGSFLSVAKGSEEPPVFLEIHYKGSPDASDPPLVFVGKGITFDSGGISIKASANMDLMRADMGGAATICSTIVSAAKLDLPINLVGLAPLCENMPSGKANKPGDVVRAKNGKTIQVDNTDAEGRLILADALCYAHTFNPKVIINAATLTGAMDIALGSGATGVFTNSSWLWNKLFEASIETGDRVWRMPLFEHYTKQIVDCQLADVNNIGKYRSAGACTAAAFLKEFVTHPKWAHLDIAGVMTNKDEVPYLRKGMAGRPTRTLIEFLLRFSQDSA

Aminopeptidase N [3] = target: T1, Aminopeptidase N; experiment: Compound was evaluated for the inhibition of Aminopeptidase M (AP-M) from porcine kidney and the inhibition constant was determined after preincubating the enzyme and inhibitor; how it was run: as §1
Aminopeptidase N [4] = target: T1, Aminopeptidase N; experiment: Effect of inhibitor structure on the slow binding inhibition of Aminopeptidase M from porcine kidney was determined and the Ki was reported which is = k2/k1; how it was run: as §1
Aminopeptidase N [5] = target: T1, Aminopeptidase N; experiment: Effect of inhibitor structure on the slow binding inhibition of Aminopeptidase M from porcine kidney was determined and Ki was reported which is obtained by the equation Ki[k4/(k3 + k4)]; how it was run: as §1
Aminopeptidase N [6] = target: T1, Aminopeptidase N; experiment: Effect of inhibitor structure on the slow binding inhibition of aminopeptidase M was determined and the Ki was reported which is = k2/k1; how it was run: as §1
Aminopeptidase N [7] = target: T1, Aminopeptidase N; experiment: Effect of inhibitor structure on the slow binding inhibition of aminopeptidase M was determined and Ki* was reported which is obtained by the equation Ki[k4/(k3 + k4)]; how it was run: as §1

CC(C)C[C@H](NC(=O)[C@@H](O)[C@H](N)CC(C)C)C(=O)O
Ki (Aminopeptidase N [1]): 11.8 µM

CC(C)C[C@H](N)[C@@H](O)CC(=O)N[C@H](C(=O)N[C@H](C(=O)N[C@@H](CC(=O)O)C(=O)O)C(C)C)C(C)C (H-[Sta]VVD-OH)
Ka [2]: 0.0057

CC(C)CCNC(=O)[C@@H](NC(=O)[C@@H](NC(=O)[C@H](O)[C@@H](N)CC(C)C)C(C)C)C(C)C
Ki (Aminopeptidase N [1]): 0.18 µM

CC(C)CCNC(=O)[C@H](O)[C@@H](N)Cc1ccccc1
Ki (Aminopeptidase N [3]): 16.3 µM | Ki (Aminopeptidase N [4]): 16 µM | Ki (Aminopeptidase N [5]): 16 µM

CC(C)CCNC(=O)[C@@H](NC(=O)[C@@H](NC(=O)C[C@H](O)[C@@H](N)CC(C)C)C(C)C)C(C)C
Ki (Aminopeptidase N [3]): 1000 µM

CC(C)C[C@@H](N)CC(=O)N[C@H](C(=O)N[C@H](C(=O)N[C@@H](CC(=O)O)C(=O)O)C(C)C)C(C)C
Ki (Aminopeptidase N [1]): 25 µM

CC(C)CC(N)C(O)C(=O)NC(C(=O)NC(CC(=O)O)C(=O)O)C(C)C (stereo unspecified)
Ki (Aminopeptidase N [6]): 40 µM | Ki (Aminopeptidase N [1]): 0.94 µM | Ki (Aminopeptidase N [7]): 0.9 µM
